We go through 25 molecules from ChEMBL document CHEMBL3877291, “Structure-guided design of novel Trypanosoma brucei Methionyl-tRNA synthetase inhibitors” (Eur J Med Chem, 2016).

Data set [1] relates to Trypanosoma brucei. Nature of the data set: Antitrypanosomal activity against Trypanosoma brucei 427 bloodstream forms assessed as parasitic growth inhibition after 48 hrs by alamar blue assay. The format is functional. Particulars: Trypanosoma brucei, 427, 48 h. In outline: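 Bloodstream-form strain 427 trypomastigotes cultured in HMI-9 with 10% FBS, penicillin and streptomycin at 37°C, 5% CO2. Seeded at 1 × 10^4 per well, serial compound dilutions from 20 mM DMSO stocks, triplicate. Growth read with Alamar Blue at 48 h; pentamidine run as positive control in each assay.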

In data set [2] the test system is Trypanosoma brucei. As to the kind of experiment: Inhibition of Trypanosoma brucei 427 recombinant full length N-terminal 6His-tagged methionyl tRNA synthetase expressed in Escherichia coli assessed as decrease in incorporation of [3H]L-methionine into tRNA at 1 uM preincubated for 15 mins followed by Escherichia coli tRNA addition measured after 120 mins by scintillation counting method.

Data set [3] deals with Trypanosoma brucei. As to the kind of experiment: Inhibition of Trypanosoma brucei 427 recombinant full length N-terminal 6His-tagged methionyl tRNA synthetase expressed in Escherichia coli assessed as decrease in incorporation of [3H]L-methionine into tRNA at 10 uM preincubated for 15 mins followed by Escherichia coli tRNA addition measured after 120 mins by scintillation counting method.

Data set [4] has as its system Trypanosoma brucei. Nature of the data set: Binding affinity to Trypanosoma brucei methionyl-tRNA synthetase assessed as change in melting temperature at 100 uM by SYPRO orange dye based thermal shift assay. The gist of the method:
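TbMetRS in 100 mM HEPES pH 7.5, 100 mM NaCl, 10 mM ATP-Mg with SYPRO Orange; compound at 100 µM final. Fluorescence measured in triplicate from 25 to 90 °C in 0.2 °C steps. Tm taken as the temperature of the first-derivative maximum.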

Data set [5] can be described thus: Inhibition of Trypanosoma brucei methionyl tRNA synthetase preincubated for 15 mins followed by L-methionine substrate addition measured after 120 mins by ATP- depletion chemiluminescence assay. In outline: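 Triplicate. Compound pre-incubated 15 min at room temperature with 50 nM TbMetRS, 200 µg/mL E. coli tRNA, 0.1 U/mL pyrophosphatase, 0.2 mM spermine, BSA, DTT, 25 mM HEPES-KOH pH 7.9, 10 mM MgCl2, 50 mM KCl, 2% DMSO. Started with 100 nM ATP and 32 µM L-methionine; after 120 min, Kinase-Glo luminescence read. IC50 from sigmoidal dose-response fit.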

Data set [6] is described as follows: Cytotoxicity against human CRL-1855 cells assessed as cell viability after 48 hrs by alamar blue assay. The format is toxicity, cell-based. In outline:
(§1)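 CRL-1855 cells grown in RPMI and HepG2 cells in DMEM/F-12, both with 10% FBS, penicillin and streptomycin. Plated at 5 × 10^3 per well with serial compound dilutions in quadruplicate for 48 h. Alamar Blue added for a further 4 h at 37 °C, 5% CO2. OD570–600 viability referenced to untreated cells.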
(Alamar Blue is a resazurin reagent that responds to reducing activity.)

Data set [7] in a line: Cytotoxicity against human HepG2 cells assessed as cell viability after 48 hrs by alamar blue assay. Type of data set: toxicity, cell-based. The gist of the method:
as §1

Data set [8] in a line: Cmax in mouse at 50 mg/kg, administered through oral gavage by LC-MS analysis. Further details: dose 50 mg/kg, route oral. The format is ADME, organism-based. The following applies: in vivo. In outline: (§2)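 Mice dosed by oral gavage at 50 mg/kg in 0.2 mL vehicle (7% tween80, 3% ethanol, 5% DMSO, 0.9% saline); plasma compound levels followed to give Cmax and AUC.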
The nature of data set [9]: Selectivity index, ratio of EC50 for human CRL-1855 cells to EC50 for Trypanosoma brucei 427 bloodstream forms. The format is toxicity, cell-based. The following applies: read-out: Ratio EC50.
Data set [10] is described as follows: AUC in mouse at 50 mg/kg, administered through oral gavage by LC-MS analysis. Type of data set: ADME, organism-based. The following applies: in vivo. The gist of the method: as §2

What is called EC50 is the concentration needed to bring the measured effect to its halfway point. Turning to `N=C(N)c1ccc(OCCCCCOc2ccc(C(=N)N)cc2)cc1` [PENTAMIDINE], in the data set on Trypanosoma brucei [1], the EC50 is 0.9 nM.

The term inhibition denotes the drop in the measured response relative to a control, in per cent. For the molecule `Cc1cc2cc(C(=O)N3CCCC(c4nc5ccccc5[nH]4)C3)ccc2o1` (stereo not given), the inhibition is 20% in the data set on Trypanosoma brucei [2] and 78% in the data set with Trypanosoma brucei [3].

As a reminder, the ΔTm is the shift of the melting midpoint relative to a reference. The term IC50 denotes the concentration at which inhibition is half-maximal. Turning to `Clc1cc(Cl)cc(CNC2CCCCN(c3nc4nc(Cl)ccc4[nH]3)C2)c1` (stereo not given), the EC50 with Trypanosoma brucei [1] amounted to 1810 nM. The ΔTm in the data set on Trypanosoma brucei [4] came out at 6.8 °C. Also, the concentration for half-maximal inhibition (IC50) in [5] came out at 682 nM.

Regarding `Clc1cc(Cl)cc(CNCCCc2nc3ccc(Cl)nc3[nH]2)c1`, in the data set with Trypanosoma brucei [1], the EC50 worked out at 307 nM. Further, in the data set on Trypanosoma brucei [4], the thermal shift (ΔTm) is 12.8 °C. The molecule also returned an IC50 in data set [5] below 50 nM. Besides, the results for the EC50 at 48 h in [6] and in [7] were 45700 nM and 45600 nM, respectively.

In the case of `Clc1cc(Cl)cc(CN[C@@H]2CCCN(c3nc4nc(Cl)ccc4[nH]3)C2)c1`, in the data set on Trypanosoma brucei [1], the half-maximal effective concentration (EC50) was 999 nM. Further, the ΔTm with Trypanosoma brucei [4] is 13.1 °C. Besides, the IC50 in [5] turned out to be 192 nM.

For the molecule `Clc1cc(Cl)cc(CO[C@H]2CCCN(c3nc4nc(Cl)ccc4[nH]3)C2)c1`, the EC50 in the data set on Trypanosoma brucei [1] amounted to 8800 nM. Moreover, in the data set with Trypanosoma brucei [4], the ΔTm worked out at 7.5 °C. Besides, the 50% inhibitory concentration (IC50) in data set [5] is 196 nM.

For the molecule `CCN(CC)CCCC(C)Nc1c2ccc(Cl)cc2nc2ccc(OC)cc12` (stereo not given) [QUINACRINE], the values for the EC50 at 48 h in data set [6] and in data set [7] were 2120 nM and 11900 nM, respectively.

In the case of `Clc1cc(Cl)cc(CNCCCc2nc3ccc(Cl)cc3[nH]2)c1`, the half-maximal effective concentration (EC50) in the data set on Trypanosoma brucei [1] was determined as 2150 nM. Moreover, the ΔTm with Trypanosoma brucei [4] came to 10.8 °C. The 50% inhibitory concentration (IC50) in data set [5] is 243 nM.

Consider `Clc1cc(Cl)cc(CNC2CN(c3nc4nc(Cl)ccc4[nH]3)C2)c1`, for which, in the data set with Trypanosoma brucei [1], the half-maximal effective concentration (EC50) turned out to be 15300 nM. Moreover, the ΔTm in the data set on Trypanosoma brucei [4] came out at 6.4 °C. Besides, in data set [5], the half-inhibitory concentration (IC50) was found to be 2170 nM.

Usually Cmax stands for the maximum level reached in the sampled fluid or tissue. The AUC is concentration integrated over time. A high value points to high exposure. With `Clc1cc(Cl)cc(CN[C@H]2CCCN(c3nc4nc(Cl)ccc4[nH]3)C2)c1`, the EC50 in the data set on Trypanosoma brucei [1] stood at 39 nM. Also, the ΔTm with Trypanosoma brucei [4] is 19 °C. This molecule returned a Cmax in [8] of 37.6 µM. Moreover, in [5], the IC50 was below 50 nM. Further, the figures for the EC50 at 48 h in [6] and in data set [7] were 29300 nM and 49000 nM, respectively. Besides, the selectivity ratio in [9] is 751. Besides, the AUC in data set [10] was determined as 104 µM·h.

On to `Clc1cc(Cl)cc(CNCCSc2nc3nc(Cl)ccc3[nH]2)c1`, for which the EC50 in the data set with Trypanosoma brucei [1] was determined as 1400 nM. The molecule also came in with an IC50 in [5] of 1050 nM.

As for `O=C(Cc1cc(Cl)cc(Cl)c1)N1CCCC(c2nc3ccccc3[nH]2)C1` (stereo not given), the 50% effective concentration (EC50) with Trypanosoma brucei [1] is above 5000 nM. The ΔTm with Trypanosoma brucei [4] amounted to 7.8 °C. This molecule also showed an IC50 in data set [5] of 288 nM.

Take `Clc1cc(Cl)cc(CN[C@H]2CCN(c3nc4ccc(Cl)nc4[nH]3)C2)c1`: in the data set on Trypanosoma brucei [1], the EC50 was determined as 1540 nM. In addition, in the data set with Trypanosoma brucei [4], the ΔTm came out at 11.4 °C. Moreover, the half-maximal inhibitory concentration (IC50) in data set [5] was below 50 nM.

With `Clc1cc(Cl)cc(NCC2CCCN(c3nc4nc(Cl)ccc4[nH]3)C2)c1` (stereo not given), the EC50 with Trypanosoma brucei [1] was 343 nM. Moreover, the ΔTm with Trypanosoma brucei [4] was 14.4 °C. The same molecule yielded an IC50 in [5] below 50 nM. The EC50 at 48 h in data set [6] came to 15400 nM; in data set [7], 29200 nM.

Consider `Clc1cc(Cl)cc(CNC2CCCC(c3nc4nc(Cl)ccc4[nH]3)C2)c1` (stereo not given), for which the EC50 in the data set with Trypanosoma brucei [1] turned out to be 359 nM. Besides, the ΔTm in the data set on Trypanosoma brucei [4] is 14.2 °C. In [5], this molecule registered an IC50 of 124 nM. Moreover, the EC50 at 48 h in [6] is 33100 nM; in data set [7] it was 32300 nM.

For the molecule `Clc1cc(Cl)cc(CNC2CCCC(c3nc4cc(Cl)ccc4[nH]3)C2)c1` (stereo not given), the EC50 in the data set with Trypanosoma brucei [1] worked out at 1950 nM. Further, in the data set with Trypanosoma brucei [4], the ΔTm was 12.6 °C. The same molecule had an IC50 in [5] of 580 nM.

As to `O=C(Nc1cc(Cl)cc(Cl)c1)[C@H]1CCCN(c2nc3nc(Cl)ccc3[nH]2)C1`, in the data set with Trypanosoma brucei [1], the EC50 was above 20000 nM. In addition, the ΔTm in the data set with Trypanosoma brucei [4] is 2.6 °C. Besides, the IC50 in data set [5] is above 10000 nM.

For the molecule `Clc1cc(Cl)cc(CN[C@@H]2CCC[C@H](c3nc4nc(Cl)ccc4[nH]3)C2)c1`, the concentration for a half-maximal effect (EC50) in the data set on Trypanosoma brucei [1] was determined as 580 nM. Moreover, the ΔTm with Trypanosoma brucei [4] was 13.1 °C. Moreover, the midpoint of inhibition in data set [5], the IC50, lay at 106 nM.

Take `O=C(Cc1cc(Cl)cc(Cl)c1)N1CCCC(c2nc3c(Cl)cccc3[nH]2)C1` (stereo not given): the EC50 in the data set with Trypanosoma brucei [1] is 8810 nM. Further, in the data set with Trypanosoma brucei [4], the ΔTm is 7.4 °C. For the same molecule, inhibition in data set [5] was half-maximal at 926 nM (IC50).

Take `Clc1cc(Cl)cc(CNC2CCN(c3nc4nc(Cl)ccc4[nH]3)CC2)c1`: in the data set on Trypanosoma brucei [1], the EC50 is 13300 nM. Moreover, the ΔTm in the data set on Trypanosoma brucei [4] was found to be 5.8 °C. In data set [5], this molecule registered an IC50 of 4970 nM.

For `Clc1cc(Cl)cc(CN[C@@H]2CCN(c3nc4ccc(Cl)nc4[nH]3)C2)c1`, the EC50 in the data set with Trypanosoma brucei [1] was 9010 nM. In addition, the shift in melting temperature (ΔTm) in the data set with Trypanosoma brucei [4] was 7.2 °C. For the same molecule, the IC50 in [5] was 696 nM.

As for `O=C(N[C@H]1CCCN(c2nc3nc(Cl)ccc3[nH]2)C1)c1cc(Cl)cc(Cl)c1`, the EC50 with Trypanosoma brucei [1] was above 20000 nM. Besides, the ΔTm in the data set on Trypanosoma brucei [4] was 0 °C. This molecule came in with an IC50 in data set [5] above 10000 nM.

With `Clc1cc(Cl)cc(CNC2CCCN(c3nc4nc(Cl)ccc4[nH]3)C2)c1` (stereo not given), in the data set with Trypanosoma brucei [1], the EC50 turned out to be 82 nM. Also, the ΔTm in the data set with Trypanosoma brucei [4] stood at 18.4 °C. In addition, the concentration for half-maximal inhibition (IC50) in data set [5] was below 50 nM. Besides, the EC50 at 48 h in [6] is 46200 nM; in data set [7], above 50000 nM.

Take `Clc1cc(Cl)cc(CCN2CCCC(c3nc4nc(Cl)ccc4[nH]3)C2)c1` (stereo not given): the EC50 in the data set with Trypanosoma brucei [1] amounted to 3760 nM. Also, the ΔTm with Trypanosoma brucei [4] amounted to 6 °C. Further, in [5], the IC50 was above 10000 nM.

Take `O=C(Cc1cc(Cl)cc(Cl)c1)N1CCCC(c2nc3cc(Cl)ccc3[nH]2)C1` (stereo not given): the EC50 with Trypanosoma brucei [1] worked out at 1400 nM. The ΔTm in the data set on Trypanosoma brucei [4] is 7.2 °C. Further, in [5], the IC50 is 60 nM. The EC50 at 48 h in data set [6] is 22800 nM; in data set [7], 35400 nM.
